Laboratory results from ChEMBL document CHEMBL3351772, “Xenortide Biosynthesis by Entomopathogenic Xenorhabdus nematophila” (J Nat Prod, 2014).
Square brackets hold non-standard residues; d marks the D form. Peptide text beside a SMILES is read from it. * marks the point of attachment. NMeF = CN[C@@H](Cc1ccccc1)C(=O)O; NMeL = CN[C@@H](CC(C)C)C(=O)O; NHPhenethyl = c1ccc(CCN*)cc1; NMeV = CN[C@H](C(=O)O)C(C)C

Columns and labels:
Trypanosoma cruzi = assay: Antiparasitic activity against Trypanosoma cruzi Tulahuen C4; format: functional, organism-based
[1] = tested on: Trypanosoma brucei rhodesiense; assay: Antiparasitic activity against Trypanosoma brucei rhodesiense STIB900; format: functional, organism-based
Leishmania donovani = assay: Antiparasitic activity against Leishmania donovani; format: functional, organism-based
How it was run: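 Leishmania donovani strain MHOM-ET-67/L82; assay run per an earlier published method.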

L6 = assay: Cytotoxicity against rat L6 cells; format: cell-based
How it was run: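 Rat L6 skeletal myoblasts; cytotoxicity assay run per an earlier published method.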

Plasmodium falciparum = assay: Antiparasitic activity against Plasmodium falciparum NF54; format: functional, organism-based

SMILES | IC50 (Trypanosoma cruzi) [µM] | IC50 [1] [µM] | IC50 (Leishmania donovani) [µM] | IC50 (Plasmodium falciparum) [µM] | IC50 (L6) [µM]
CN[C@H](C(=O)N(C)[C@@H](Cc1ccccc1)C(=O)NCCc1ccccc1)C(C)C (H-[NMeV]-[NMeF]-NHPhenethyl) | 132 | 89.2 | 25 | > 126 | > 253
CCCCCCCCCCCCCCCCOP(=O)([O-])OCC[N+](C)(C)C [MILTEFOSINE] | – | – | 0.459 | – | –

Further lines, with some results ahead:

IC50 (Trypanosoma cruzi) [µM] | IC50 [1] [µM] | IC50 (Leishmania donovani) [µM] | IC50 (Plasmodium falciparum) [µM] | SMILES | IC50 (L6) [µM]
52.7 | 4.92 | 17.3 | 7.66 | CN[C@H](C(=O)N(C)[C@@H](Cc1ccccc1)C(=O)NCCc1c[nH]c2ccccc12)C(C)C | 85.6
46.4 | 22.5 | 124 | 19.2 | CN[C@@H](CC(C)C)C(=O)N(C)[C@@H](Cc1ccccc1)C(=O)NCCc1ccccc1 [XENORTIDE A] (H-[NMeL]-[NMeF]-NHPhenethyl) | 116
11.7 | 1.57 | 111 | 0.76 | CN[C@@H](CC(C)C)C(=O)N(C)[C@@H](Cc1ccccc1)C(=O)NCCc1c[nH]c2ccccc12 [XENORTIDE B] | 13.7
